The source made the active and inactive calls. The rule behind the calls is not given here.
What was measured:
HeLa C3 [1] = experiment: Induction of apoptosis in human HeLaC3 cells assessed as shrinkage and detached morphology at 500 nM after 24 hrs
HeLa C3 [2] = experiment: Induction of apoptosis in human HeLaC3 cells assessed as shrinkage and detached morphology at 500 nM after 48 hrs
HeLa C3 [3] = experiment: Induction of apoptosis in human HeLaC3 cells assessed as shrinkage and detached morphology at 500 nM after 72 hrs
HeLa C3 [4] = experiment: Induction of apoptosis in human HeLaC3 cells assessed as reduction of yellow fluorescent protein/cyan fluorescent protein emission ratio below 3 at 500 nM after 24 hrs using fluorescent plate reader
HeLa C3 [5] = experiment: Induction of apoptosis in human HeLaC3 cells assessed as reduction of yellow fluorescent protein/cyan fluorescent protein emission ratio below 3 at 500 nM after 48 hrs using fluorescent plate reader
HeLa C3 [6] = experiment: Induction of apoptosis in human HeLaC3 cells assessed as reduction of yellow fluorescent protein/cyan fluorescent protein emission ratio below 3 at 500 nM after 72 hrs using fluorescent plate reader
HeLa C3 [7] = experiment: Induction of apoptosis in human HeLaC3 cells assessed as reduction of yellow fluorescent protein/cyan fluorescent protein emission ratio below 3 at 20 uM after 24 hrs using fluorescent plate reader; format: functional, cell-based
How it was run: (§1)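 HeLa-C3 cells express a caspase-3-cleavable CFP/YFP biosensor and are grown in MEM with 10% FBS and penicillin/streptomycin at 37 °C, 5% CO2. Seed 7500 cells per well and incubate 12-16 h. Take a 0 h read (ex 440 nm; em 486 nm CFP, 535 nm YFP), then replace the medium with compound-containing medium; include cell-free background wells. Read repeatedly up to 72 h. A YFP/CFP ratio below 3 scores as apoptotic. Triplicate wells, three experiments; 0.1% DMSO negative control.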

HeLa C3 [8] = experiment: Induction of apoptosis in human HeLaC3 cells assessed as reduction of yellow fluorescent protein/cyan fluorescent protein emission ratio below 3 at 20 uM after 48 hrs using fluorescent plate reader; format: functional, cell-based
How it was run: as §1

HeLa C3 [9] = experiment: Induction of apoptosis in human HeLaC3 cells assessed as reduction of yellow fluorescent protein/cyan fluorescent protein emission ratio below 3 at 20 uM after 72 hrs using fluorescent plate reader; format: functional, cell-based
How it was run: as §1

HeLa C3 [10] = experiment: Induction of apoptosis in human HeLaC3 cells assessed as shrinkage and detached morphology at 20 uM after 24 hrs; format: functional, cell-based
HeLa C3 [11] = experiment: Induction of apoptosis in human HeLaC3 cells assessed as shrinkage and detached morphology at 20 uM after 48 hrs; format: functional, cell-based
HeLa C3 [12] = experiment: Induction of apoptosis in human HeLaC3 cells assessed as shrinkage and detached morphology at 20 uM after 72 hrs; format: functional, cell-based

Compound	Activity (HeLa C3 [7])	Activity (HeLa C3 [8])	Activity (HeLa C3 [9])	also measured
CC(=O)O[C@H]1C(=O)[C@@]2(C)[C@H]([C@H](OC(=O)c3ccccc3)[C@]3(O)C[C@H](OC(=O)[C@H](O)[C@@H](NC(=O)c4ccccc4)c4ccccc4)C(C)=C1C3(C)C)[C@]1(OC(C)=O)CO[C@@H]1C[C@@H]2O	–	–	–	Activity (HeLa C3 [1]): Active; Activity (HeLa C3 [2]): Active; Activity (HeLa C3 [3]): Active; Activity (HeLa C3 [4]): inactive; Activity (HeLa C3 [5]): Active; Activity (HeLa C3 [6]): Active
CC(C)=CCC/C(C)=C/C[C@@H]1C[C@@]2(CC=C(C)C)C(=O)c3c(oc4cc(O)c(O)cc4c3=O)[C@](CC=C(C)C)(C2=O)C1(C)C	inactive	Active	Active	–
CC(C)=CCC/C(C)=C/C[C@@H]1C[C@]2(CC=C(C)C)C(=O)[C@@](CC=C(C)C)(C(=O)C(C(=O)c3ccc(O)c(O)c3)=C2O)C1(C)C	inactive	Active	Active	–
COc1cc(O)c2c(=O)c3c(CC=C(C)C)cc(O)c(O)c3oc2c1C/C=C(\C)CCC=C(C)C	inactive	Active	Active	–
CC(C)=CCC/C(C)=C/C[C@H]1C[C@]2(C/C=C(\C)CCC=C(C)C)C(=O)[C@@](CC=C(C)C)(C(=O)C(C(=O)c3ccc(O)c(O)c3)=C2O)C1(C)C	inactive	inactive	Active	–
CC(C)=CCC/C(C)=C/C[C@H]1C[C@@]2(CC=C(C)C)C(=O)c3c(oc4cc(O)c(O)cc4c3=O)[C@](CC=C(C)C)(C2=O)C1(C)C	inactive	Active	Active	–
CC(C)=CCC/C(C)=C/C[C@@H]1C[C@]2(CC=C(C)C)C(=O)[C@@](CC=C(C)C)(C(=O)C(C(=O)c3ccc(O)c(O)c3)=C2O)[C@@]1(C)CCC=C(C)C	Active	Active	Active	Activity (HeLa C3 [10]): Active; Activity (HeLa C3 [11]): Active; Activity (HeLa C3 [12]): Active
COc1cc(O)c2c(=O)c3ccc(O)c(O)c3oc2c1CCC(C)(C)O	inactive	inactive	Active	–
CC1(C)C=Cc2cc3c(=O)c4c(O)cc(O)cc4oc3c(O)c2O1	inactive	inactive	Active	–

From ChEMBL document CHEMBL1151810, “Bioassay-guided isolation of xanthones and polycyclic prenylated acylphloroglucinols from Garcinia oblongifolia” (J Nat Prod, 2009)
